Source: PubChem BioAssay AID1229 (Sanford-Burnham Center for Chemical Genomics, 2008)
Among all 190,000 compounds or so, about 10 (0.005%) were called active. The list comes from a sample in which actives are over-represented; it also holds similar structures and randomly drawn compounds. A number with no mark means an inactive call.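 How the source made its calls: active means diaphorase activity raised at least twofold by the compound at 20 µM; inactive means activation factor below 2.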

Assay: compounds boosting diaphorase resazurin reduction – biochemical, uHTS, resorufin fluorescence, counter-screen for diaphorase-coupled primary assays, primary screen (AID 1229)
Details: Diaphorase/resazurin coupled assay, 16 min, at 20 µM, stronger effect = higher value, 1 = vehicle wells, 0 = NADH-free wells
Summary of the method: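 Assay system: Purified diaphorase enzyme from Clostridium kluyveri | Amount: Enzyme 0.07 U/mL final | Dosing: Compound 20 µM once, DMSO 1% | Timing: 16 min reaction at room temperature | Detection: Fluorescence, excitation 544 nm and emission 590 nm | Evaluation: Higher resorufin formation from activation or reduction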
`CO/N=C(\N)c1ccc([N+](=O)[O-])cc1` gave an activation factor of 0.9. With `CC(C)(C)NC(=O)C(=O)NCc1ccncc1` the activation factor was 0.9. For `CCCCn1c(N)c(N2CCOCC2)c(=O)n(CC(=O)NCCc2ccccc2)c1=O`, the activation factor was 1. Molecule `CCCc1nnc(SCC(=O)N2C(C)CCCC2C)n1CC` (stereo not drawn) has an activation factor of 0.9. `O=[N+]([O-])c1ccccc1SNc1ccccn1` gave an activation factor of 0.8. Molecule `CCOc1ccc(N2C(=O)CN(c3cccc4ccccc34)C2=S)cc1` has an activation factor of 1. `O=C(NC(=S)Nc1ccc(S(=O)(=O)Nc2ncccn2)cc1)c1cccc(Br)c1` gave an activation factor of 0.9. With `CCOc1ccc(Oc2nc(C)cc(OC)n2)nn1` the activation factor was 0.9. In the case of `CCOc1ccc(NS(=O)(=O)c2cc(C)c(C)cc2C)cc1`, the activation factor is reported as 0.8. In the case of `COC(=O)CSc1ccc2nnc(CCNS(=O)(=O)c3ccc(C)cc3)n2n1`, the activation factor is reported as 0.7. `O=C(O)COc1ccc(/C=N/O)cc1Br` showed an activation factor of 0.9. With `CC(=O)N(CN1C(=O)C2C3C=CC(C3)C2C1=O)c1cccc(Cl)c1` (stereo not drawn) the activation factor was 1.1. In the case of `CC(C)(C)CC(C)(C)NCC(O)COCCOc1ccc(Br)cc1` (stereo not drawn), the activation factor is reported as 0.9. `COC(=O)N/N=C/c1ccc(-c2ccc(Cl)c(Cl)c2)o1` showed an activation factor of 0.9. Work on `Cc1cc(F)ccc1S(=O)(=O)Nc1ncnc2scc(-c3ccc(F)cc3)c12` yielded an activation factor of 0.8. With `NC(=O)C[C@@H]1NC(=O)CNC(=O)c2cc([N+](=O)[O-])cc(I)c2NCCC(C(N)=O)NC1=O` (stereo partly drawn) the activation factor was 1.1. `O=C(Nc1ccc2c(c1)OCO2)c1sc2cc(Cl)ccc2c1Cl` gave an activation factor of 1. With `CCCNCc1cc(OCC)c(OCC(=O)Nc2ccccc2)cc1Br` the activation factor was 0.9. `[O-][n+]1onc2c1CCc1[nH]c(-c3ccccc3)nc1-2` showed an activation factor of 0.9. Work on `O=S(=O)(NC1CC1)c1ccc2c3c(cccc13)CC2` yielded an activation factor of 1. In the case of `O=C(COc1cccc(F)c1)Oc1ccc(C(=O)c2ccccc2)cc1`, the activation factor is reported as 0.9. With `Cc1cc(Cl)ccc1NC(=S)NCCCN1CCCC1=O` the activation factor was 1. `CCCN(CC(=O)Nc1ccc(OC)c(OC)c1)CC(=O)Nc1ccc(F)c(F)c1F` showed an activation factor of 0.9. Work on `Cc1cc(NC(=O)CSc2nc3ccccc3n2CC(C)C)no1` yielded an activation factor of 0.8. In the case of `O=C(C1CC1)N1N=C2CCCCC2C1(O)C(F)(F)F` (stereo not drawn), the activation factor is reported as 0.9. With `CCCn1c(=O)c2c(C(F)(F)F)cc(-c3cccs3)nc2n(CCC)c1=O` the activation factor was 1. For `CC1CCCCC1NC(=O)COC(=O)Cc1ccc(Br)cc1` (stereo not drawn), the activation factor was 0.9. Work on `Cc1cccc(NC(=O)Nc2ccc3c(c2)OCO3)n1` yielded an activation factor of 0.8. In the case of `COc1ccc(-c2csc(-c3cccs3)n2)cc1OC`, the activation factor is reported as 0.8. Work on `O=C(NCCCn1ccnc1)c1cc(-c2ccccc2)on1` yielded an activation factor of 1. For `NS(=O)(=O)c1ccc(NC(=S)NNC(=O)c2cccs2)cc1`, the activation factor was 0.8. For `CCOC(=O)C(CC)/C(C)=N\NC(=O)c1cccc(C)c1` (stereo not drawn), the activation factor was 0.9. Work on `O=C(Cc1cccs1)Nc1nnc(SCc2ccc(F)cc2)s1` yielded an activation factor of 0.9. For `O=C(CSc1ccc(-c2ccccc2)nn1)NCC1CCCO1` (stereo not drawn), the activation factor was 1.1. `CCn1c(COc2c(C)cccc2C)nnc1SCc1nc2ccccc2c(=O)[nH]1` gave an activation factor of 0.7. Work on `N#Cc1c(NC(=O)C2CCCO2)sc2c1CCCCC2` (stereo not drawn) yielded an activation factor of 1. For `Cc1ccc2c(c1)C(c1ccccc1)N(C(=O)c1ccc(S(=O)(=O)N3CCOCC3)cc1)CC(=O)N2` (stereo not drawn), the activation factor was 1. Work on `CCCCn1nc(C(=O)Nc2ccc(S(=O)(=O)Nc3ncccn3)cc2)c2ccccc2c1=O` yielded an activation factor of 0.9. Work on `CCCN=C1NC(=O)C(CC(=O)NCCc2ccc(OC)c(OC)c2)S1` (stereo not drawn) yielded an activation factor of 0.9. In the case of `O=c1cc(CO)oc(C(Nc2cccc(C(F)(F)F)c2)c2ccccn2)c1O` (stereo not drawn), the activation factor is reported as 0.7. In the case of `O=S(=O)(Nc1cc(S(=O)(=O)N2CCOCC2)ccc1N1CCCC1)c1cccs1`, the activation factor is reported as 0.9. `CN1C(=O)/C(=C/c2ccc(C(=O)NC3CCCC3)cc2)Oc2ccccc21` gave an activation factor of 1. In the case of `CONc1nc2nonc2nc1NOC`, the activation factor is reported as 0.9. With `Nc1[nH]c(=S)nc2nc(-c3ccccc3)c(-c3ccccc3)nc12` the activation factor was 0.8. Molecule `CCC1S/C(=N/N=C/c2ccco2)NC1=O` (stereo not drawn) has an activation factor of 0.9. Work on `COCCN1C(=O)N[C@@H](c2ccccc2)C(C(=O)OC)=C1C` yielded an activation factor of 1. In the case of `Cc1cccc(OCCNC(=O)CSc2ccc(C(F)(F)F)cc2[N+](=O)[O-])c1`, the activation factor is reported as 0.9. Molecule `Cc1ccc(N(Cc2cc3ccccc3[nH]c2=O)C(=O)c2cccs2)cc1` has an activation factor of 0.9. `CN(Cc1ccc2nsnc2c1)Cc1nc(Cc2cccc(F)c2)no1` showed an activation factor of 0.8. `Cc1cc(C)cc(OCC(=O)NNC(=O)CCN2C(=O)c3ccccc3C2=O)c1` showed an activation factor of 0.9. In the case of `C/C=C/c1ccc(OCCCCN2CCC(C)CC2)c(OC)c1`, the activation factor is reported as 1. With `COc1ccc(C)cc1NC(=S)Nc1ccccc1SC` the activation factor was 1. For `Cc1cccc2cc3c(N)c(C(=O)N4CCCc5ccccc54)sc3nc12`, the activation factor was 0.8. Molecule `O=C(/C=C/c1ccc2c(c1)OCO2)NCc1cn2cc(Cl)ccc2n1` has an activation factor of 1.1. `CCOc1ccc(C(C)=O)cc1COC(=O)c1cnc(Cl)c(Cl)c1` showed an activation factor of 0.8. Work on `CCOC(=O)C(C)Sc1nnc(CSc2nc3nc(C)cc(C)n3n2)o1` (stereo not drawn) yielded an activation factor of 1. In the case of `Fc1cc(Br)ccc1NC(=S)Nc1cccnc1`, the activation factor is reported as 1. In the case of `COc1ccc(C(=O)O/N=C(\N)Cc2ccc(Cl)cc2Cl)cc1OC`, the activation factor is reported as 1. For `Cc1ccc(OCCOCCOc2ccc(Br)cc2/C=N\NC(=O)c2ccncc2)cc1`, the activation factor was 0.8. `O=C(NC1CCCC1)C(c1ccc(N2CCOCC2)cc1)N(C(=O)c1ccco1)c1ccccc1F` (stereo not drawn) showed an activation factor of 0.9. For `CNc1[nH]ncc1[N+](=O)[O-]`, the activation factor was 1. Work on `O=c1[nH]c2cccnc2n(CCNc2ncc(C(F)(F)F)cc2Cl)c1=O` yielded an activation factor of 0.8. Work on `CN(C(=O)CSc1nnc(-c2n[nH]c3ccccc23)o1)c1ccccc1` yielded an activation factor of 0.8.
